Measurements taken from ChEMBL document CHEMBL1137980, “Rationale, design, and synthesis of novel phenyl imidazoles as opioid receptor agonists for gastrointestinal disorders” (J Med Chem, 2004).
pEC50, pKi: −log10 of the molar value. Residues, ends and D or L forms follow the SMILES beside them.

Key:
[1] = target: Mu-type opioid receptor (Rattus norvegicus, UniProt P33535); experiment: Binding affinity for Mu opioid receptor of rat brain
In short: (§1)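 Male Wistar rat forebrain membranes in 50 mM Tris HCl pH 7.4 with 5 mM MgCl2. Incubated 2.5 h at 25 °C with ~4 nM [3H]DPDPE (δ) or ~0.8 nM [3H]DAMGO (μ). Filtered, rinsed with 10 mM HEPES pH 7.4 and counted by liquid scintillation. Ki derived from a range of test concentrations; single-concentration data expressed as % inhibition of specific binding.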

[2] = target: Delta-type opioid receptor (Homo sapiens, UniProt P41143); experiment: Inhibition of delta opioid receptor mediated GTPgammaS binding to CHO cell membranes; type: functional
Sequence of Delta-type opioid receptor (Homo sapiens, UniProt P41143) (P41143 whole entry): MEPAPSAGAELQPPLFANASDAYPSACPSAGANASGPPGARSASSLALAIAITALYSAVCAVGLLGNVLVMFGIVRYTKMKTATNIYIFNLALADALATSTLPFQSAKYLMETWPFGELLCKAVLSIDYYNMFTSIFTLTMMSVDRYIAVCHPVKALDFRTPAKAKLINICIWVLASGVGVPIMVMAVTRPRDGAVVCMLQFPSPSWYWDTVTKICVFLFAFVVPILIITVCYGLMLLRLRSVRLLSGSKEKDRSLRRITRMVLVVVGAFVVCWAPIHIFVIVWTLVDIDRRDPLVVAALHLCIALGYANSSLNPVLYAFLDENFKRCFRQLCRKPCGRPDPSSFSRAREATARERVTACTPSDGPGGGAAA
In short: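 Purchased CHO-hδ cell membranes at 10 µg/mL, coupled to SPA beads at 5 mg/mL. Incubated with 0.5 nM [35S]GTPγS and 50 µM GDP in 50 mM HEPES pH 7.6 with 5 mM MgCl2, 100 mM NaCl, 1 mM DTT and 1 mM EDTA. Increasing agonist concentrations stimulated binding. Basal binding measured without agonist; nonspecific binding with 10 µM unlabeled GTPγS.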

[3] = target: Delta-type opioid receptor (Rattus norvegicus, UniProt P33533); experiment: Binding affinity for delta opioid receptor of rat brain; in short: as §1
Sequence of Delta-type opioid receptor (Rattus norvegicus, UniProt P33533) (P33533 whole entry): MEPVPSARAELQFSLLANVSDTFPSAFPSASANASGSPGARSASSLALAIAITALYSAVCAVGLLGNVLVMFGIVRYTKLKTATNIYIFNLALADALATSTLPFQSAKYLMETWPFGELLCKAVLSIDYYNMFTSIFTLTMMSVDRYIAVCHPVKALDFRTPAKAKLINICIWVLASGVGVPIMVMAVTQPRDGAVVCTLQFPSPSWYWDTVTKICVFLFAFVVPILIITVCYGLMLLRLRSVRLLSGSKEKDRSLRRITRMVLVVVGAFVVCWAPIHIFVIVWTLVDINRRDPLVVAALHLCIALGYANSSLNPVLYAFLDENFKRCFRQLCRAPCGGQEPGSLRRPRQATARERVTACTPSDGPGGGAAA

[4] = target: Mu-type opioid receptor (Cavia porcellus, UniProt P97266); experiment: Inhibition of mu opioid receptor mediated GTPgammaS binding to CHO cell membranes; type: functional
Sequence of Mu-type opioid receptor (Cavia porcellus, UniProt P97266) (P97266 whole entry): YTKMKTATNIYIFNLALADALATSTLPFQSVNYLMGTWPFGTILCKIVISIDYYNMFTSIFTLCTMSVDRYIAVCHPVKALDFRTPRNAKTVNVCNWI

[5] = target: Opioid receptors; mu & delta (Rattus norvegicus) (UniProt P33533+P33535); experiment: Selectivity for mu 1 and delta 1 opioid receptors; type: protein assay
Sequence of Opioid receptors; mu & delta (Rattus norvegicus) (P33533 whole entry, looked up): as the sequence (P33533 whole entry) above
Sequence of Opioid receptors; mu & delta (Rattus norvegicus) (P33535 whole entry, looked up): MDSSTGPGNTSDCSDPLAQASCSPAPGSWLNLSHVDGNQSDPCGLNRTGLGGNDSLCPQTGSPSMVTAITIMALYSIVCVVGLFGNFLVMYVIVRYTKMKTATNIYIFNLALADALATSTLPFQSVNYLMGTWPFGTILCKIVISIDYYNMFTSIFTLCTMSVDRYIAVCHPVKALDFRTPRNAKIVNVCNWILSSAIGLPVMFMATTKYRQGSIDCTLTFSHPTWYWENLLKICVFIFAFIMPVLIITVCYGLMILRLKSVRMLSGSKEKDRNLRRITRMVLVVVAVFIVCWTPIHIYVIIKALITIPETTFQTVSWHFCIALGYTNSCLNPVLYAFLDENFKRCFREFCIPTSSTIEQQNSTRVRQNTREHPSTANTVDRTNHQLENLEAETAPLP

[6] = target: Kappa-type opioid receptor (Cavia porcellus, UniProt P41144); experiment: Binding affinity for kappa opioid receptor of guinea pig cerebellum; type: tissue-based
Sequence of Kappa-type opioid receptor (Cavia porcellus, UniProt P41144) (P41144 whole entry): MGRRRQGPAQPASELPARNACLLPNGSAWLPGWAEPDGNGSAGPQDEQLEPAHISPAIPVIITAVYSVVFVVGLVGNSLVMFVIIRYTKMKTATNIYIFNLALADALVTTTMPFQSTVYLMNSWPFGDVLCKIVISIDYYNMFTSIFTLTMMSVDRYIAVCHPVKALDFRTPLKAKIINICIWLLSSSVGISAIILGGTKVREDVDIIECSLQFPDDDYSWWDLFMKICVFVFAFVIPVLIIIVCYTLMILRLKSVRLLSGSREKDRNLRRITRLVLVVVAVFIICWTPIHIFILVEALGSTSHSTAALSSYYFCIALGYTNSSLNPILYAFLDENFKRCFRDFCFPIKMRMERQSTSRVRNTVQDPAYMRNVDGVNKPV

[7] = target: Kappa-type opioid receptor (Homo sapiens, UniProt P41145); experiment: Inhibition of rabbit vas deferens contractions; type: functional, Oryctolagus cuniculus; conditions: target entry is the homologue from another species
Sequence of Kappa-type opioid receptor (Homo sapiens, UniProt P41145) (P41145 whole entry): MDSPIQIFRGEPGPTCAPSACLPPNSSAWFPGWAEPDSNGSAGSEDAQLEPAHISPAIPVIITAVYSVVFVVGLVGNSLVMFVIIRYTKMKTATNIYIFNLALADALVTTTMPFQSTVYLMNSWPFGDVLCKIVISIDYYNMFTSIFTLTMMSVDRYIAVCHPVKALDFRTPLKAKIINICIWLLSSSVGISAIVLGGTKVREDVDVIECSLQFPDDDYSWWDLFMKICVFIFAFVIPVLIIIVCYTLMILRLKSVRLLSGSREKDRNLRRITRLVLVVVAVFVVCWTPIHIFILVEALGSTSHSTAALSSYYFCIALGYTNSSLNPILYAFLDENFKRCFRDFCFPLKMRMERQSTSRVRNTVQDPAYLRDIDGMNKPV
In short: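 κ functional study run on rabbit vas deferens tissue.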

[8] = system: Mus musculus; experiment: Percent inhibition of mouse abdominal constriction at a dose of 10 ug upon intracerebro ventricular administration; type: functional, Abdomen
In short: (§2)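 Male CD1 mice (18–40 g), n = 10 per group, dosed sc (10 mL/kg volume) or icv. Then challenged ip with acetylcholine bromide dissolved in distilled water (5.5 mg/kg as printed), given at 0.20 mL/20 g.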

[9] = system: Mus musculus; experiment: Percent inhibition of mouse abdominal constriction at a dose of 100 mg/kg when administered subcutaneously; type: functional; conditions: Abdomen, sc, route subcutaneous; in short: as §2
[10] = system: Mus musculus; experiment: Percent inhibition of mouse abdominal constriction at a dose of 100 ug upon intracerebro ventricular administration; type: functional, Abdomen; in short: as §2

Sequence of Mu-type opioid receptor (Rattus norvegicus, UniProt P33535) (P33535 whole entry): as the sequence (P33535 whole entry, looked up) above

SMILES	pKi [1]	pEC50 [2]	pKi [3]	pEC50 [4]	Selectivity [5]	other results
Cc1[nH]c([C@@H]2Cc3ccccc3CN2C(=O)[C@@H](N)Cc2ccc(O)cc2)nc1-c1ccccc1 (stereo in doubt; 4c) [listing 1 of 2 here]	7.68	8.85	9.52	< 5.00		
CCCc1nc([C@@H]2Cc3ccccc3CN2C(=O)[C@@H](N)Cc2ccc(O)cc2)[nH]c1C	< 7.00	7.07	7.20			
N[C@@H](Cc1ccc(O)cc1)C(=O)N1Cc2ccccc2C[C@H]1c1nc2ccccc2[nH]1 (single isomer, unassigned) [listing 1 of 2 here]					> 2	
Cc1[nH]c([C@@H]2Cc3ccccc3CN2C(=O)[C@@H](N)Cc2ccc(O)cc2)nc1-c1ccccc1 (stereo in doubt) [listing 1 of 2 here]	7.07	6.90	7.71			
N[C@@H](Cc1ccc(O)cc1)C(=O)N1Cc2ccccc2C[C@H]1c1nc(-c2ccccc2)c(Br)[nH]1	7.94	8.72	9.96	< 5.00		
CN(C)C(=O)C(CCN1CCC(O)(c2ccc(Cl)cc2)CC1)(c1ccccc1)c1ccccc1 [LOPERAMIDE]			7.30	7.24		
Cc1[nH]c([C@@H]2CCCN2C(=O)[C@@H](N)Cc2ccc(O)cc2)nc1-c1ccccc1	7.64		< 7.00	5.89	< 0.02	
N[C@@H](Cc1ccc(O)cc1)C(=O)N1Cc2ccccc2C[C@H]1c1nc2ccccc2[nH]1 [listing 1 of 2 here]					> 6	
Cc1[nH]c([C@@H]2Cc3ccccc3CN2C(=O)[C@@H](N)Cc2ccc(O)cc2)nc1-c1ccccc1 (stereo in doubt) [listing 2 of 2 here]					4	
N[C@@H](Cc1ccc(O)cc1)C(=O)N1Cc2ccccc2C[C@H]1c1nc2ccccc2[nH]1 [listing 2 of 2 here]	< 7.00	7.43	7.82	< 5.00		
N[C@@H](Cc1ccc(O)cc1)C(=O)N1Cc2ccccc2C[C@H]1c1nc(Br)c(-c2ccccc2)[nH]1					14	
N[C@@H](Cc1ccc(O)cc1)C(=O)N1Cc2ccccc2C[C@H]1c1nc2ccccc2[nH]1 (single isomer, unassigned) [listing 2 of 2 here]	< 7.00	6.36	7.30			
N[C@@H](Cc1ccc(O)cc1)C(=O)N1Cc2ccccc2C[C@H]1c1nc(-c2ccccc2)c[nH]1	7.26	7.60	9.05	5.62	63	pKi [6]: 6.91; pEC50 [7]: < 7.52; Inhibition [8]: 40%; inhibition in vivo at 100 mg/kg [9]: 0%; Inhibition [10]: 100%
N[C@@H](Cc1ccc(O)cc1)C(=O)N1Cc2ccccc2C[C@H]1C(=O)NCCc1ccccc1 (HELM PEPTIDE1{Y.[Tic].[c1ccc(CCN[*:1])cc1]}$$$$V2.0)	7.16	7.09	8.28	5.67	13	
Cc1[nH]c([C@@H]2Cc3ccccc3CN2C(=O)[C@@H](N)Cc2ccc(O)cc2)nc1-c1ccccc1 (stereo in doubt; 4c) [listing 2 of 2 here]					75	
Cc1[nH]c([C@@H]2CCCCN2C(=O)[C@@H](N)Cc2ccc(O)cc2)nc1-c1ccccc1	8.82	6.27	7.67	6.82	0.1	
CCCc1[nH]c([C@@H]2Cc3ccccc3CN2C(=O)[C@@H](N)Cc2ccc(O)cc2)nc1C					> 1	
CCCc1c[nH]c([C@@H]2Cc3ccccc3N2C(=O)[C@@H](N)CC)n1	< 7.00		< 7.00			
CCCc1nc([C@@H]2Cc3ccccc3CN2C(=O)[C@@H](N)Cc2ccc(O)cc2)[nH]c1C (single isomer, unassigned)	< 7.00		< 7.00			
